Measured values as given in ChEMBL document CHEMBL4765256, “Structural features and functional activities of benzimidazoles as NOD2 antagonists” (Eur J Med Chem, 2020).
Calls of active or inactive are those of the source. The rule behind the calls is not given here.

How the values were obtained:
[1] = test system: HEK293; test: Cytotoxicity against human HEK293 cells expressing human NOD1 assessed as reduction in metabolic activity at 20 uM incubated for 18 hrs by MTS assay; type: ADME, cell-based; details: hek293, 18 h
Summary of the method: (§1)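 HEK-Blue NOD1 or NOD2 cells seeded at 1 × 10^4 cells/well in triplicate. Treated 18 h with 20 µM compound or 0.1% DMSO vehicle. Metabolic activity read by MTS (CellTiter 96 AQueous One) and expressed relative to vehicle control. Mean ± SD of three biological replicates.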

[2] = test system: HEK293; test: Cytotoxicity against human HEK293 cells expressing human NOD2 assessed as reduction in metabolic activity at 20 uM incubated for 18 hrs by MTS assay; type: ADME, cell-based; details: hek293, 18 h; summary of the method: as §1
[3] = target: T1, Nucleotide-binding oligomerization domain-containing protein 1 (Homo sapiens) (UniProt Q9Y239); test: Antagonist activity at human NOD1 expressed in HEK293 cells assessed as reduction in C12-iE-DAP-induced NF-kappaB activation at 10 uM preincubated for 1 hr followed by C12-iE-DAP stimulation and measured after 18 hrs by SEAP reporter gene based spectrophotometric analysis; type: cell-based; details: time 19.0 hrs
T1 sequence (whole entry): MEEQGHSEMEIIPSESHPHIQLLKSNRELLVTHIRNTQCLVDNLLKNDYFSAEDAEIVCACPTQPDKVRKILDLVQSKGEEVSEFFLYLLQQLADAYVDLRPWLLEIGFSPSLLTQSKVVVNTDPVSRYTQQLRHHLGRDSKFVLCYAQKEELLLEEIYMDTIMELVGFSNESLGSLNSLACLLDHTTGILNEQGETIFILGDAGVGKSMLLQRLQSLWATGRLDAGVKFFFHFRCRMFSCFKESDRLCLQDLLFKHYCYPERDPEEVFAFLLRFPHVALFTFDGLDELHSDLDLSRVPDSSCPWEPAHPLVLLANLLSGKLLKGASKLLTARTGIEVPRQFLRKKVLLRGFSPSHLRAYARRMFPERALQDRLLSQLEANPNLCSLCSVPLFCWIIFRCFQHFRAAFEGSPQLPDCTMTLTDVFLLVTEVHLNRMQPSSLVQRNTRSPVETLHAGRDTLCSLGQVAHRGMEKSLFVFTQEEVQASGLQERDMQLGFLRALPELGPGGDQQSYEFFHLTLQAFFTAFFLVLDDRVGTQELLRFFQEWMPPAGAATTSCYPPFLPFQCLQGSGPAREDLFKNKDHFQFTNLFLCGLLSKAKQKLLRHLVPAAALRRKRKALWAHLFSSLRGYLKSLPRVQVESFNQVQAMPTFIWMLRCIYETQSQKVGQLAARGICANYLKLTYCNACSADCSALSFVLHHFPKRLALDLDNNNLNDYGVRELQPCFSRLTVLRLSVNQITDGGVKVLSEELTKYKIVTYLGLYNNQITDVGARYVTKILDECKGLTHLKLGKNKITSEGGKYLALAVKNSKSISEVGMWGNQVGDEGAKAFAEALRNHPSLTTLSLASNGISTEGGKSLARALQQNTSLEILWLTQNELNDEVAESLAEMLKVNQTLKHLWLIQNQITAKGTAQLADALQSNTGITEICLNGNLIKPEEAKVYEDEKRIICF
Summary of the method: (§2)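 HEK-Blue NOD1 or NOD2 reporter cells (5 × 10^5 cells/mL, passages 7–12) pre-treated 1 h with 10 µM compound. Then 100 nM C12-iE-DAP (NOD1) or 2 µM MDP (NOD2) for 18 h at 37 °C, 5% CO2. Secreted SEAP read at 620 nm. DMSO ≤0.1% vehicle control. Duplicates, three biological replicates.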

[4] = target: T1, Nucleotide-binding oligomerization domain-containing protein 1 (Homo sapiens); test: Antagonist activity at NOD1 in human THP-1 cells assessed as reduction in C12-iE-DAP-induced IL-8 secretion at 20 uM preincubated for 1 hr followed by C12-iE-DAP stimulation and measured after 20 hrs by ELISA; type: cell-based; details: filed as antagonist, time 21.0 hrs
Summary of the method: (§3)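 THP-1 cells at 10^6 cells/mL in 24-well cultures, passages 3–12. Pre-treated 1 h with 20 µM compound, then 10 µM MDP (NOD2) or 10 µM C12-iE-DAP (NOD1) added, 20 h at 37 °C, 5% CO2. Triplicate wells, DMSO ≤0.2% as vehicle control. Supernatant IL-8 by sandwich ELISA, detection limit 15.6 pg/mL. Mean ± SD of duplicates from three independent experiments, Dunnett test.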

[5] = test system: THP-1; test: Antagonist activity at NOD1/TLR4 in human THP-1 cells assessed as reduction in C12-iE-DAP/LPS-induced TNF-alpha secretion at 20 uM preincubated for 1 hr followed by C12-iE-DAP/LPS stimulation and measured after 20 hrs by ELISA; type: cell-based; details: time 21.0 hrs
Summary of the method: (§4)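 Synergy setting in THP-1 cells: 1 h pre-treatment with 20 µM compound, then 10 µM MDP or C12-iE-DAP plus 1 ng/mL E. coli O127:B8 LPS for 20 h. Supernatant TNF-α by sandwich ELISA, detection limit 4 pg/mL. DMSO vehicle ≤0.2%. Duplicates from three independent experiments, mean ± SD, Dunnett test against agonist+LPS-treated cells.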

[6] = target: T2, Nucleotide-binding oligomerization domain-containing protein 2 (Homo sapiens, UniProt Q9HC29); test: Antagonist activity at human NOD2 expressed in HEK293 cells assessed as reduction in MDP-induced NF-kappaB activation at 10 uM preincubated for 1 hr followed by MDP stimulation and measured after 18 hrs by SEAP reporter gene based spectrophotometric analysis; type: cell-based; details: time 19.0 hrs; summary of the method: as §2
[7] = target: T3, Nucleotide-binding oligomerization domain-containing protein 1 (Homo sapiens, UniProt Q9Y239); test: Antagonist activity at human NOD1 expressed in HEK293 cells assessed as reduction in C12-iE-DAP-induced NF-kappaB activation preincubated for 1 hr followed by C12-iE-DAP stimulation and measured after 18 hrs by SEAP reporter gene based spectrophotometric analysis; type: cell-based
T3 sequence (Q9Y239 whole entry): T1 sequence (whole entry)

[8] = target: T2, Nucleotide-binding oligomerization domain-containing protein 2; test: Antagonist activity at human NOD2 expressed in HEK293 cells assessed as reduction in MDP-induced NF-kappaB activation preincubated for 1 hr followed by MDP stimulation and measured after 18 hrs by SEAP reporter gene based spectrophotometric analysis; type: cell-based
Summary of the method: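 Dose–response in HEK-Blue NOD2 and NOD1 cells (5 × 10^5 cells/mL): 1 h pre-treatment with 0.3125–20 µM antagonist, then 2 µM MDP or 100 nM C12-iE-DAP respectively, 18 h incubation. SEAP absorbance read at 620 nm. IC50 fitted by non-linear regression. Duplicates, three biological replicates, DMSO ≤0.1%.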

[9] = test system: THP-1; test: Antagonist activity at NOD in human THP-1 cells assessed as increase in IL-8 secretion at 20 uM; type: cell-based
Summary of the method: (§5)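 THP-1 cells at 10^6 cells/mL in RPMI 1640 with 10% heat-inactivated FCS, passages 3–12, exposed to 20 µM compound alone (no NOD agonist). IL-8 and TNF-α in cell-free supernatants measured by sandwich ELISA, reported in pg/mL. Detection limits were 15.6 pg/mL for IL-8 and 4 pg/mL for TNF-α. DMSO vehicle control, not above 0.2% final.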

[10] = test system: THP-1; test: Antagonist activity at NOD in human THP-1 cells assessed as increase in TNF-alpha secretion at 20 uM; type: cell-based; summary of the method: as §5
[11] = test system: THP-1; test: Cytotoxicity against human THP-1 cells assessed as […] dehydrogenase leakage at 20 uM incubated for 18 hrs; type: cell-based; details: thp-1, 18 h
Summary of the method: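 THP-1 cells treated 18 h with compound at up to 20 µM. Lactate dehydrogenase released into cell-free supernatant measured with a colorimetric kit, results given as OD.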

[12] = target: T2, Nucleotide-binding oligomerization domain-containing protein 2; test: Antagonist activity at NOD2 in human THP-1 cells assessed as reduction in MDP-induced IL-8 secretion at 20 uM preincubated for 1 hr followed by MDP stimulation and measured after 20 hrs by ELISA; type: cell-based; details: filed as antagonist, time 21.0 hrs; summary of the method: as §3
[13] = test system: THP-1; test: Antagonist activity at NOD2/TLR4 in human THP-1 cells assessed as reduction in MDP/LPS-induced TNF-alpha secretion at 20 uM preincubated for 1 hr followed by MDP/LPS stimulation and measured after 20 hrs by ELISA; type: cell-based; details: filed as antagonist, time 21.0 hrs; summary of the method: as §4

T2 sequence (Q9HC29 whole entry, the tested form may be a part): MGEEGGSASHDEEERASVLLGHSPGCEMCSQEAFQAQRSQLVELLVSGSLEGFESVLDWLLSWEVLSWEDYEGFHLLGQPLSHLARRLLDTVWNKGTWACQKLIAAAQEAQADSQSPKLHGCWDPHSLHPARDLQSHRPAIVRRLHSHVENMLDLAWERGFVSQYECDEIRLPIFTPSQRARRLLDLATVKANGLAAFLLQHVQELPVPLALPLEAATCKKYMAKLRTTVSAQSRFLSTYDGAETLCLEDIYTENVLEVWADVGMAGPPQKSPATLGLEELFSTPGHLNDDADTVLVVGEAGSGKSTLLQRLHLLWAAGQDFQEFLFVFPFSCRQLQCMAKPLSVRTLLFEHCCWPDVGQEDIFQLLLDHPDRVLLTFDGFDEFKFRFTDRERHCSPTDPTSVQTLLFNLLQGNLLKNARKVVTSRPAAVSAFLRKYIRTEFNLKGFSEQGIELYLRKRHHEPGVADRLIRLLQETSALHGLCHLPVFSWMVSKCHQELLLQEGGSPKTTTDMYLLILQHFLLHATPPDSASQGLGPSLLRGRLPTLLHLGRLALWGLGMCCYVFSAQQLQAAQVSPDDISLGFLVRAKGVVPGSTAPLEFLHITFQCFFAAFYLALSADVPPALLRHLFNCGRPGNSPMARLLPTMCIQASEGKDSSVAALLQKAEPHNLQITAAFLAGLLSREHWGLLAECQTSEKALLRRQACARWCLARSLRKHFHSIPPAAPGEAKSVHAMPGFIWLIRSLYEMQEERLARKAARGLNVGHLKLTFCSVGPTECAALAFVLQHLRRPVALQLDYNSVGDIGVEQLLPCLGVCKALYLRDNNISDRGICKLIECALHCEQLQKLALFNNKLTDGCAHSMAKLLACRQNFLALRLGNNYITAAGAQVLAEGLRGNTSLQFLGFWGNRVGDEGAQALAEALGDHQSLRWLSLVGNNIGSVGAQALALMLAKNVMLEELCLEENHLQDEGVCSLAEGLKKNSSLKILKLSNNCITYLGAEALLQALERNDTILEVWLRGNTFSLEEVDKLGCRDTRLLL

| SMILES | Activity [1] | Activity [2] | Activity ([3]; filed as antagonist) | Activity ([6]; filed as antagonist) | IC50 [7] [µM] | IC50 ([8]; read-out: IC50) [µM] | Activity [3] | Activity [6] | also measured |
| --- | --- | --- | --- | --- | --- | --- | --- | --- | --- |
| Cc1ccc(S(=O)(=O)n2c(N)nc3ccccc32)cc1 | Non-Toxic | Non-Toxic | Active |  |  |  |  |  | Activity [4]: Active; Activity ([5]; filed as antagonist): Active |
| O=C(Cn1c(CCNS(=O)(=O)c2cccnc2)nc2ccccc21)Nc1ccc2c(c1)CCC2 | Non-Toxic | Non-Toxic | Active | Active | 32 | 16.4 |  |  |  |
| O=C(Cc1ccncc1)NCCc1nc2ccccc2n1CC(=O)Nc1ccc2c(c1)CCC2 | Non-Toxic | Non-Toxic |  |  | 42.3 | 25.9 | inactive | inactive |  |
| CN(CCc1nc2ccccc2n1CC(=O)Nc1ccc2c(c1)CCC2)S(=O)(=O)c1ccccc1 | Non-Toxic | Non-Toxic |  |  | 2.56 | 0.63 |  |  |  |
| O=C(Cn1c(CCCNC(=O)c2ccccc2)nc2ccccc21)Nc1ccc2c(c1)CCC2 | Non-Toxic | Non-Toxic | Active | Active | 17.7 | 5.7 |  |  | Activity [9]: inactive; Activity [10]: inactive; Activity [11]: Non-Toxic; Activity [4]: Active; Activity [12]: Active; Activity [5]: inactive; Activity [13]: Active |
| O=C(Cn1c(CCNC(=O)c2ccncc2)nc2ccccc21)Nc1ccc2c(c1)CCC2 | Non-Toxic | Non-Toxic |  |  |  |  | inactive | inactive |  |
| O=C(Cn1c(CCCNS(=O)(=O)c2ccccc2)nc2ccccc21)Nc1ccc2c(c1)CCC2 | Non-Toxic | Non-Toxic |  |  | 9.25 | 5.12 |  |  |  |
| CC(C)(C)OC(=O)N1CCC(C(=O)NCCc2nc3ccccc3n2CC(=O)Nc2ccc3c(c2)CCC3)CC1 | Non-Toxic | Non-Toxic | Active | Active | 13.3 | 10.6 |  |  |  |
| CN(C)c1cccc2c(S(=O)(=O)N(C)CCc3nc4ccccc4n3CC(=O)Nc3ccc4c(c3)CCC4)cccc12 | Non-Toxic | Non-Toxic |  |  | 3.08 | > 20 |  |  |  |
| CN(CCCc1nc2ccccc2n1CC(=O)Nc1ccc2c(c1)CCC2)S(=O)(=O)c1ccccc1 | Non-Toxic | Non-Toxic |  |  | 1.66 | 5.08 |  |  |  |
| Cl.O=C(Cn1c(CCNC(=O)C2CCNCC2)nc2ccccc21)Nc1ccc2c(c1)CCC2 | Non-Toxic | Non-Toxic |  |  |  |  | inactive | inactive |  |
| O=C(Cn1c(CCNCc2ccncc2)nc2ccccc21)Nc1ccc2c(c1)CCC2 | Non-Toxic | Non-Toxic |  |  | 27.8 | 22.9 | inactive | inactive |  |
| O=C(Cn1c(CNC(=O)c2ccccc2)nc2ccccc21)Nc1ccc2c(c1)CCC2 | Non-Toxic | Non-Toxic |  |  |  |  | inactive | inactive |  |
| O=C(Cn1c(CCNC(=O)c2cccnc2)nc2ccccc21)Nc1ccc2c(c1)CCC2 | Non-Toxic | Non-Toxic |  |  |  |  | inactive | inactive | IC50 ([8]; hek293): Not Active |
| O=C(CCc1nc2ccccc2n1CC(=O)Nc1ccc2c(c1)CCC2)Nc1ccccc1 | Non-Toxic | Non-Toxic | Active | Active | 12.4 | 8.8 |  |  |  |
| O=C(Cn1c(CCNCc2ccccc2)nc2ccccc21)Nc1ccc2c(c1)CCC2 | Toxic | Toxic | Active | Active | 30.7 | 4.76 |  |  |  |
